15 molecules from PMC11253873 (RSC Medicinal Chemistry, 2024) can be followed below.

As usually defined, the IC50 is the concentration needed to halve the response being measured.

In brackets after ≈: the same amount, converted by molar mass. Several values for one entry are separate records, joined by “and”; a condition that tells them apart may be missing. Equal values may be shown once.

The subject of the first assay is Pf3D7 parasites. Put plainly: P. falciparum growth inhibition assay. Conditions: read-out: Pf IC50, 3 days, PicoGreen DNA content. It counts as cell-based, Plasmodium falciparum. The gist of the method: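 Asynchronous cultures of wild-type 3D7 and fosmidomycin-resistant had1 strain E1-C12 are kept at 2% hematocrit in supplemented RPMI-1640 with 0.5% Albumax, under 5% O2/5% CO2/90% N2 at 37 °C. Parasites are diluted to 0.5% parasitemia and exposed to 1.2 nM–492.4 μM test compound from the start. After 3 days, DNA is read with PicoGreen (ex 485/em 528 nm). IC50 comes from a 4-parameter nonlinear fit. Technical duplicates, biological triplicate.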
For “[({3-[N-({[1,1′-Biphenyl]-4-yl}methoxy)acetamido]-1-(3,4-dichlorophenyl)propyl}({[(2,2-dimethylpropanoyl)oxy] methoxy}) phosphoryl)oxy] methyl-2,2-dimethylpropanoate [Compound 7d]”, the IC50 was determined as 8.78 ± 0.92 µM.

The next assay deals with Mtb H37Rv. In words: microbe, parasite or virus in culture. Conditions: Mycobacterium tuberculosis, H37RV, 336 h, read-out: Mtb MIC. It counts as cell-based, Mycobacterium tuberculosis.
As for `CC(=O)N(CCC(c1ccc(Cl)c(Cl)c1)P(=O)(OCOC(=O)C(C)(C)C)OCOC(=O)C(C)(C)C)OCc1ccc(-c2ccc(C(C)C)cc2)cc1` (stereo not shown) [Compound 7i, ({[1-(3,4-Dichlorophenyl)-3-(N-{[4′-(propan-2-yl)-[1,1′-biphenyl]-4-yl]methoxy}acetamido)propyl]({[(2,2-dimethylpropanoyl)oxy]methoxy})phosphoryl}oxy)methyl 2,2-dimethylpropanoate], the MIC is > 100 µg/mL. Same read-out and setting: under `CC(=O)N(CCC(c1ccc(Cl)c(Cl)c1)P(=O)(OCOC(=O)C(C)(C)C)OCOC(=O)C(C)(C)C)OC(C)c1ccc(C)cc1` (stereo not shown) [Compound 7k, ({[1-(3,4-Dichlorophenyl)-3-{N-[1-(4-methylphenyl)ethoxy]acetamido}propyl]({[(2,2-dimethylpropanoyl)oxy]methoxy})phosphoryl}oxy)methyl 2,2-dimethylpropanoate] stands 12.5 µg/mL (≈ 18.2 µM). With `CC(=O)N(CCC(c1ccc(Cl)c(Cl)c1)P(=O)(OCOC(=O)C(C)(C)C)OCOC(=O)C(C)(C)C)OC(C)c1ccc(Cl)cc1` (stereo not shown) [Compound 7j, ({[1-(3,4-Dichlorophenyl)-3-{N-[1-(4-chlorophenyl)ethoxy]acetamido}propyl]({[(2,2-dimethylpropanoyl)oxy]methoxy})phosphoryl}oxy)methyl 2,2-dimethylpropanoate], the MIC was determined as 9.4 µg/mL (≈ 13.3 µM). On to `CC(=O)N(CCC(c1ccc(Cl)c(Cl)c1)P(=O)(OCOC(=O)C(C)(C)C)OCOC(=O)C(C)(C)C)OCc1ccc2ccccc2c1` (stereo not shown) [Compound 7c, ({[1-(3,4-Dichlorophenyl)-3-{N-[(naphthalen-2-yl)methoxy]acetamido}propyl]({[(2,2-dimethylpropanoyl)oxy]methoxy})phosphoryl}oxy)methyl-2,2-dimethylpropanoate], for which the MIC amounted to 6.25 µg/mL (≈ 8.8 µM). As for `CC(=O)N(CCC(c1ccc(Cl)c(Cl)c1)P(=O)(OCOC(=O)C(C)(C)C)OCOC(=O)C(C)(C)C)OCc1ccccc1` (stereo not shown) [Compound 7b, [({3-[N-(Benzyloxy)acetamido]-1-(3,4-dichlorophenyl)propyl}({[(2,2-dimethylpropanoyl)oxy]methoxy})phosphoryl)oxy]methyl 2,2-dimethylpropanoate], the MIC stood at 6.25 µg/mL (≈ 9.46 µM).

Regarding `CC(=O)N(CCC(c1ccc(Cl)c(Cl)c1)P(=O)(OCOC(=O)C(C)(C)C)OCOC(=O)C(C)(C)C)OCc1ccc(Br)cc1` (stereo not shown) [Compound 7h, {[(3-{N-[(4-Bromophenyl)methoxy]acetamido}-1-(3,4-dichlorophenyl)propyl)({[(2,2-dimethylpropanoyl)oxy]methoxy})phosphoryl]oxy}methyl 2,2-dimethylpropanoate], the MIC stood at 6.25 µg/mL (≈ 8.45 µM). As for `CC(=O)N(CCC(c1ccc(Cl)c(Cl)c1)P(=O)(OCOC(=O)C(C)(C)C)OCOC(=O)C(C)(C)C)OC(C)c1ccc(F)cc1` (stereo not shown) [Compound 7n, ({[1-(3,4-Dichlorophenyl)-3-{N-[1-(4-fluorophenyl)ethoxy]acetamido}propyl]({[(2,2-dimethylpropanoyl)oxy]methoxy})phosphoryl}oxy)methyl 2,2-dimethylpropanoate], the MIC amounted to 4.6 µg/mL (≈ 6.64 µM).

In the case of `CC(=O)N(CCC(c1ccc(Cl)c(Cl)c1)P(=O)(O)O)OCc1ccc(-c2ccc(C(C)C)cc2)cc1.N.N` (stereo not shown) [Compound 6i], the MIC turned out to be 25 µg/mL. `CC(=O)N(CCC(c1ccc(Cl)c(Cl)c1)P(=O)(OCOC(=O)C(C)(C)C)OCOC(=O)C(C)(C)C)OC(C)c1ccccc1` (stereo not shown) [Compound 7e, ({[1-(3,4-Dichlorophenyl)-3-[N-(1-phenylethoxy)acetamido]propyl]({[(2,2-dimethylpropanoyl)oxy]methoxy})phosphoryl}oxy) methyl 2,2-dimethylpropanoate]: the MIC was 9.4 µg/mL and 13.9 µM.

For the molecule `CC(=O)N(O)CCC(c1ccc(Cl)c(Cl)c1)P(=O)(OCOC(=O)C(C)(C)C)OCOC(=O)C(C)(C)C` (stereo not shown) [Compound 7a, ({[1-(3,4-Dichlorophenyl)-3-(N-hydroxyacetamido)propyl]({[(2,2-dimethylpropanoyl)oxy]methoxy})phosphoryl}oxy)methyl 2,2-dimethylpropanoate], the MIC was found to be 4.6 µg/mL (≈ 8.06 µM). On the same count and under the same terms, under `CC(=O)N(CCC(c1ccc(Cl)c(Cl)c1)P(=O)(O)O)OCc1ccc2ccccc2c1.N.N` (stereo not shown) [Compound 6c] stands 12.5 µg/mL; under `CC(=O)N(CCC(c1ccc(Cl)c(Cl)c1)P(=O)(OCOC(=O)C(C)(C)C)OCOC(=O)C(C)(C)C)OCCCCc1ccccc1` (stereo not shown) [Compound 7g, ({[1-(3,4-Dichlorophenyl)-3-[N-(4-phenylbutoxy)acetamido]propyl]({[(2,2-dimethylpropanoyl)oxy]methoxy})phosphoryl}oxy) methyl 2,2-dimethylpropanoate], 12.5 µg/mL (≈ 17.8 µM).

For the molecule `CC(=O)N(CCC(c1ccc(Cl)c(Cl)c1)P(=O)(OCOC(=O)C(C)(C)C)OCOC(=O)C(C)(C)C)OC(C)c1ccc(C(F)(F)F)cc1` (stereo not shown) [Compound 7m, ({[1-(3,4-Dichlorophenyl)-3-{N-[1-(4-trifluoromethylphenyl)ethoxy]acetamido}propyl]({[(2,2-dimethylpropanoyl)oxy]methoxy})phosphoryl}oxy)methyl 2,2-dimethylpropanoate], the MIC is > 100 µg/mL. Still for that read-out and setting: then `CC(=O)N(CCC(c1ccc(Cl)c(Cl)c1)P(=O)(OCOC(=O)C(C)(C)C)OCOC(=O)C(C)(C)C)OCc1ccc(C(C)C)cc1` (stereo not shown) [Compound 7f, ({[1-(3,4-Dichlorophenyl)-3-(N-{[4-(propan-2-yl)phenyl]methoxy}acetamido)propyl]({[(2,2-dimethylpropanoyl)oxy]methoxy})phosphoryl}oxy) methyl 2,2-dimethylpropanoate], with 12.5 µg/mL (≈ 17.8 µM).

Still in this assay, the particulars now being: value in parentheses; Mtb H37Rv; […]; 2 weeks.
As to “[({3-[N-({[1,1′-Biphenyl]-4-yl}methoxy)acetamido]-1-(3,4-dichlorophenyl)propyl}({[(2,2-dimethylpropanoyl)oxy] methoxy}) phosphoryl)oxy] methyl-2,2-dimethylpropanoate [Compound 7d]”, the “Mtb MIC” value was 17.0 µM.
